Columns and labels:
Cytochrome P450 2D6 [1] = molecular target: Cytochrome P450 2D6 (Homo sapiens, UniProt P10635); experiment: Vmax for oxidation to 3,4-OH-MA by cytochrome P450 2D6 (wild type pSP19T7LT); expressed in 10E5 fluorescence units min-1 nmol-1 CYP; type: ADME
In short: (§1)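 E. coli membranes expressing His-tagged wild-type or Phe120Ala CYP2D6 (25 nM CYP) were incubated in 50 mM KPi pH 7.4 with 5 mM MgCl2. Substrate was tested at 10 concentrations, 0–200 µM. After 5 min preincubation at 37 °C, an NADPH-regenerating system was added (0.2 mM NADPH final). Reactions ran 10 min and were stopped with HClO4. Products were separated by C18 HPLC and read by fluorescence (ex 280/em 320 nm). Km and Vmax came from nonlinear regression of peak areas; at least two independent experiments.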

Cytochrome P450 2D6 [2] = molecular target: T1, Cytochrome P450 2D6 (Homo sapiens, UniProt P10635, F120A); experiment: Vmax for oxidation to N-OH-MDMA by cytochrome P450 2D6 (Phe120Ala mutant); expressed in 10E5 fluorescence units min-1 nmol-1 CYP; type: ADME; in short: as §1
T1 sequence (P10635 whole entry F120A): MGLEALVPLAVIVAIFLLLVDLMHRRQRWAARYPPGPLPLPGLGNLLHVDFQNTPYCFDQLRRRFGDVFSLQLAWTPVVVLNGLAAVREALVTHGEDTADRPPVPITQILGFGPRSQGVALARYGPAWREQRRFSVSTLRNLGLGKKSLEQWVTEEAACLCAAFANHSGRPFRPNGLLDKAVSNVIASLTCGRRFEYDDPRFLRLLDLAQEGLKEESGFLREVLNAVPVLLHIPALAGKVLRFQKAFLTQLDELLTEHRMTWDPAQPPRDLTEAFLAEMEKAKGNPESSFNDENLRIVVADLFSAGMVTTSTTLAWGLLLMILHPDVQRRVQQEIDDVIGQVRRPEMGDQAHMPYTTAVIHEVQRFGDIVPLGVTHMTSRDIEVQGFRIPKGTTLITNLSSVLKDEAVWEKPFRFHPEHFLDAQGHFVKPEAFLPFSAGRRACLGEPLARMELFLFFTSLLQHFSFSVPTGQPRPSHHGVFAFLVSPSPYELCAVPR

Cytochrome P450 2D6 [3] = molecular target: T1, Cytochrome P450 2D6; experiment: Vmax for oxidation to 3,4-OH-MA by cytochrome P450 2D6 (Phe120Ala mutant); expressed in 10E5 fluorescence units min-1 nmol-1 CYP; type: ADME; in short: as §1
Cytochrome P450 2D6 [4] = molecular target: T1, Cytochrome P450 2D6; experiment: Vmax for oxidation to 3,4-OH-MA by cytochrome P450 2D6 (Phe120Ala mutant); expressed as 10E5 fluorescence units min-1 nmol-1 CYP; expressed in 10E5 fluorescence units min-1 nmol-1 CYP; type: ADME; in short: as §1
CCNC(C)Cc1ccc2c(c1)OCO2 [5] = experiment: (§2) Michaelis-Menten constant for oxidation to N-OH-MDMA by cytochrome P450 2D6 (Phe120Ala mutant); type: ADME, Homo sapiens; in short: as §1
[6] = system: CN[C@@H](C)Cc1ccc2c(c1)OCO2; experiment: as §2; type: ADME, Homo sapiens; in short: as §1
CNC(C)Cc1ccc2c(c1)OCO2 [7] = experiment: as §2; type: ADME, Homo sapiens; in short: as §1
[8] = system: CN[C@H](C)Cc1ccc2c(c1)OCO2; experiment: as §2; type: ADME, Homo sapiens; in short: as §1
CCCNC(C)Cc1ccc2c(c1)OCO2 [9] = experiment: as §2; type: ADME, Homo sapiens; in short: as §1
CCNC(C)Cc1ccc2c(c1)OCO2 [10] = experiment: (§3) Michaelis-Menten constant for oxidation to MDA by cytochrome P450 2D6 (Phe120Ala mutant); type: ADME, Homo sapiens; in short: as §1
[11] = system: CN[C@@H](C)Cc1ccc2c(c1)OCO2; experiment: as §3; type: ADME, Homo sapiens; in short: as §1
CNC(C)Cc1ccc2c(c1)OCO2 [12] = experiment: as §3; type: ADME, Homo sapiens; in short: as §1
[13] = system: CN[C@H](C)Cc1ccc2c(c1)OCO2; experiment: as §3; type: ADME, Homo sapiens; in short: as §1
CCCNC(C)Cc1ccc2c(c1)OCO2 [14] = experiment: as §3; type: ADME, Homo sapiens; in short: as §1
CCNC(C)Cc1ccc2c(c1)OCO2 [15] = experiment: (§4) Michaelis-Menten constant for oxidation to 3,4-OH-MA by cytochrome P450 2D6 (Phe120Ala mutant); type: ADME, Homo sapiens; in short: as §1
[16] = system: CN[C@@H](C)Cc1ccc2c(c1)OCO2; experiment: as §4; type: ADME, Homo sapiens; in short: as §1
CNC(C)Cc1ccc2c(c1)OCO2 [17] = experiment: as §4; type: ADME, Homo sapiens; in short: as §1
[18] = system: CN[C@H](C)Cc1ccc2c(c1)OCO2; experiment: as §4; type: ADME, Homo sapiens; in short: as §1
CCCNC(C)Cc1ccc2c(c1)OCO2 [19] = experiment: as §4; type: ADME, Homo sapiens; in short: as §1
[20] = substrate: CN[C@H](C)Cc1ccc2c(c1)OCO2; experiment: (§5) Michaelis-Menten constant for oxidation to 3,4-OH-MA by cytochrome P450 2D6 (wild type pSP19T7LT); type: ADME, Homo sapiens; in short: as §1
[21] = substrate: CNC(C)Cc1ccc2c(c1)OCO2; experiment: as §5; type: ADME, Homo sapiens; in short: as §1
[22] = substrate: CN[C@@H](C)Cc1ccc2c(c1)OCO2; experiment: as §5; type: ADME, Homo sapiens; in short: as §1
[23] = substrate: CCCNC(C)Cc1ccc2c(c1)OCO2; experiment: as §5; type: ADME, Homo sapiens; in short: as §1

CCNC(C)Cc1ccc2c(c1)OCO2 (stereo not drawn)
Vmax (Cytochrome P450 2D6 [1]): 1.2
Vmax (Cytochrome P450 2D6 [2]): 1.4
Vmax (Cytochrome P450 2D6 [3]): 2.9

CN[C@@H](C)Cc1ccc2c(c1)OCO2
Vmax (Cytochrome P450 2D6 [4]): 2.4
Vmax (Cytochrome P450 2D6 [2]): 8.4

CCCNC(C)Cc1ccc2c(c1)OCO2 (stereo not drawn)
Vmax (Cytochrome P450 2D6 [1]): 1.3
Vmax (Cytochrome P450 2D6 [2]): 3
Vmax (Cytochrome P450 2D6 [3]): 7.5

CN[C@H](C)Cc1ccc2c(c1)OCO2
Vmax (Cytochrome P450 2D6 [1]): 1.2
Vmax (Cytochrome P450 2D6 [2]): 10.7
Vmax (Cytochrome P450 2D6 [3]): 2.4

CNC(C)Cc1ccc2c(c1)OCO2 (stereo not drawn) [MIDOMAFETAMINE]
Vmax (Cytochrome P450 2D6 [1]): 1.2
Vmax (Cytochrome P450 2D6 [3]): 2.2

Cytochrome P450 2D6 (Homo sapiens; F120A)
Km (CCNC(C)Cc1ccc2c(c1)OCO2 [5]): 5.7 µM
Km [6]: 6.9 µM
Km (CNC(C)Cc1ccc2c(c1)OCO2 [7]): 11.2 µM
Km [8]: 20.6 µM
Km (CCCNC(C)Cc1ccc2c(c1)OCO2 [9]): 28 µM
Km (CCNC(C)Cc1ccc2c(c1)OCO2 [10]): 4.5 µM
kcat (CCNC(C)Cc1ccc2c(c1)OCO2 [10]): 0.07 s⁻¹
Km [11]: 10.3 µM
kcat [11]: 0.0633 s⁻¹
Km (CNC(C)Cc1ccc2c(c1)OCO2 [12]): 14.5 µM
kcat (CNC(C)Cc1ccc2c(c1)OCO2 [12]): 0.0583 s⁻¹
Km [13]: 26.1 µM
kcat [13]: 0.0983 s⁻¹
Km (CCCNC(C)Cc1ccc2c(c1)OCO2 [14]): 9.1 µM
kcat (CCCNC(C)Cc1ccc2c(c1)OCO2 [14]): 0.122 s⁻¹
Km (CCNC(C)Cc1ccc2c(c1)OCO2 [15]): 3.3 µM
Km [16]: 4.9 µM
Km (CNC(C)Cc1ccc2c(c1)OCO2 [17]): 11.8 µM
Km [18]: 13.2 µM
Km (CCCNC(C)Cc1ccc2c(c1)OCO2 [19]): 5.2 µM

B1: Cytochrome P450 2D6 (Homo sapiens) (protein)
chain: MGLEALVPLAVIVAIFLLLVDLMHRRQRWAARYPPGPLPLPGLGNLLHVDFQNTPYCFDQLRRRFGDVFSLQLAWTPVVVLNGLAAVREALVTHGEDTADRPPVPITQILGFGPRSQGVFLARYGPAWREQRRFSVSTLRNLGLGKKSLEQWVTEEAACLCAAFANHSGRPFRPNGLLDKAVSNVIASLTCGRRFEYDDPRFLRLLDLAQEGLKEESGFLREVLNAVPVLLHIPALAGKVLRFQKAFLTQLDELLTEHRMTWDPAQPPRDLTEAFLAEMEKAKGNPESSFNDENLRIVVADLFSAGMVTTSTTLAWGLLLMILHPDVQRRVQQEIDDVIGQVRRPEMGDQAHMPYTTAVIHEVQRFGDIVPLGVTHMTSRDIEVQGFRIPKGTTLITNLSSVLKDEAVWEKPFRFHPEHFLDAQGHFVKPEAFLPFSAGRRACLGEPLARMELFLFFTSLLQHFSFSVPTGQPRPSHHGVFAFLVSPSPYELCAVPR
Km [20]: 2.7 µM
Km [21]: 1.9 µM
Km [22]: 3.3 µM
kcat [22]: 0.02 s⁻¹
Km [23]: 1 µM
